Screens: PubChem, Johns Hopkins Ion Channel Center
TRPC4 PAM: allosteric potentiators of mouse TRPC4 channel | B-score at 10 µM | actives 0.42% (n = 310,000) | HEK293 TRPC4beta/mu-opioid, DAMGO EC20, Fluo-4 Ca2+ flux; active compounds read high | Q9QUQ5 | AID 2227;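 active = B-score of calcium response area above 5 SD of library B-scores, with initial fluorescence ratio within 5 SD of library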
Target sequence (Q9QUQ5 whole entry, looked up): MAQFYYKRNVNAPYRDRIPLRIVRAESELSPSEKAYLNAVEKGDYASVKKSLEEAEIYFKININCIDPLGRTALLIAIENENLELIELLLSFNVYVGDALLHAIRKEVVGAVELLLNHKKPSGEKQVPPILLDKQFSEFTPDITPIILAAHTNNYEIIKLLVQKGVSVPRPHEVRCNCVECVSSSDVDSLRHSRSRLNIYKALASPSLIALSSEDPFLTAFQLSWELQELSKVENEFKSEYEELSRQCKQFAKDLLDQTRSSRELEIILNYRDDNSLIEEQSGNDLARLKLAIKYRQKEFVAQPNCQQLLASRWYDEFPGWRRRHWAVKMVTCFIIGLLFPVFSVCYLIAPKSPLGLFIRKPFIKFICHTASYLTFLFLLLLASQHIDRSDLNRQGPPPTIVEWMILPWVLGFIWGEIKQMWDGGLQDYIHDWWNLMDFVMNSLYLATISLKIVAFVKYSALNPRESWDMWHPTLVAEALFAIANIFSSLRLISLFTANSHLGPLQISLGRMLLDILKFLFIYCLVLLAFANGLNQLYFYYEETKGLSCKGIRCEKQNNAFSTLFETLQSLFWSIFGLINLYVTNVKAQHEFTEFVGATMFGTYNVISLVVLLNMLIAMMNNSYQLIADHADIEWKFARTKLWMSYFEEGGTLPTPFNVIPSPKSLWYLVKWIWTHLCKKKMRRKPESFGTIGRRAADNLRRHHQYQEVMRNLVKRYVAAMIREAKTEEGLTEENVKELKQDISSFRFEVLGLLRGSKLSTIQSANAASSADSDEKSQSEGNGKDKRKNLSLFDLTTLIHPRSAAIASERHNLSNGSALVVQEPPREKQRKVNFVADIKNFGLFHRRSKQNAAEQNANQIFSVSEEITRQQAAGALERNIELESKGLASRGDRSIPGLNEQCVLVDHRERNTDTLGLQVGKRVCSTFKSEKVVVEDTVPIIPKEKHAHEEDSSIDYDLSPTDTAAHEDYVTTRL
TRPC4 agonist: activators of mouse TRPC4 channel; AID 2237; B-score at 10 µM; Q9QUQ5; actives 0.49% (n = 310,000); HEK293 TRPC4beta/mu-opioid, Fluo4 calcium fluorescence; active compounds read high;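 active = B-score above 5 SD of library B-scores, and initial fluorescence ratio not above library mean plus 5 SD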;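 also: positive B-score marks a calcium rise read as TRPC4 activation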
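Assay system – TRPC4beta and mu-opioid receptor HEK293 stable cells · Measured by – Fluo4 fluorescence, kinetic · Schedule – dye loading 45 min room temperature, 110 s kinetic read · Read-out – B-scored integrated calcium fluorescence ratio · Controls – buffer and maximal DAMGO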
TRPC6 inhibitor: blocks the mouse TRPC6 cation channel | Q61143 | HEK293-TRPC6, membrane potential dye, ACh-evoked depolarization; active compounds read low | B-score at 10 µM | actives 1.1% (n = 310,000) | AID 2553;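 active = B-score under library mean minus 3 SD, initial fluorescence not abnormally high, positive integrated signal ratio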;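 also: B-score derived from integrated fluorescence ratio over the kinetic read; more negative B-score means stronger inhibition of depolarization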
TRPC6 act: activators of mouse TRPC6 channel; HEK293-TRPC6 membrane potential dye fluorescence; active compounds read high; B-score at 10 µM; actives 0.13% (n = 310,000); AID 2550;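 active = B-score of the integrated fluorescence ratio above library mean plus 3 SD, and starting fluorescence ratio within library mean plus 5 SD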;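 also: higher score means more depolarization so channel activation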
TRPC4 block: blocks the mouse TRPC4 cation channel; actives 0.39% (n = 300,000); B-score at 10 µM; HEK293 TRPC4beta/mu-opioid, DAMGO-evoked Fluo4 calcium flux; active compounds read low; Q9QUQ5;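 active = B-score over 3 SD under the library average, no early fluorescence shift, positive overall ratio signal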
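Signal: kinetic Fluo4 fluorescence imaging of calcium influx. Material: stable TRPC4beta/mu-opioid receptor HEK293 cells. Probe or stimulus: DAMGO in two steps, submaximal then maximal.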
TRPC4 sel inh 2: mouse TRPC4 off-target activity of TRPC6 inhibitors, second screen; shares compounds with TRPC6 inhibitor; HEK293 TRPC4/MOR, membrane potential dye fluorescence; channel activated by saturating DAMGO dose; inhibition, % at 10 µM; actives 42% (n = 920); AID 2776;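 active = compounds whose fluorescence signal differed from control wells by over 3 SD, either direction, in both duplicate plates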
TRPC4 spec: selectivity of TRPC6 inhibitors: effect on mouse TRPC4 | shares compounds with TRPC6 inhibitor | HEK293 TRPC4/mu-opioid, membrane potential fluorescence | activity change, negative = inhibition, % at 10 µM | actives 61% (n = 920) | AID 2777;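 active = rise or fall in signal beyond 3 SD of buffer-only wells in both replicate plates, either sign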;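 also: integrated kinetic ratio of fluorescence range over baseline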
HEK293 MPD ctr 2-1: parental HEK293 nonspecific activity of TRPC6 inhibitors, second screen | shares compounds with TRPC6 inhibitor | actives 31% (n = 920) | parental HEK293 membrane potential dye fluorescence; maximal acetylcholine challenge after compound addition | AID 2779 | signal change vs control, % at 10 µM;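 active = membrane potential signal moving either way by over 3 SD of the maximum-effect control, in both duplicate plates, meaning non-specific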
HEK293 MPD ctr-1: parental HEK293 nonspecific activity of TRPC6 inhibitors. actives 60% (n = 920). membrane potential signal change, % at 10 µM. parental HEK293 membrane potential dye fluorescence. shares compounds with TRPC6 inhibitor;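 active = membrane potential signal shifting up or down by more than 3 SD of buffer-only wells, on both duplicate plates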
HEK293 MPD ctr-2: counter-screen for TRPC6 modulators: effect in parental HEK293 cells. shares compounds with TRPC6 inhibitor. membrane potential dye fluorescence. actives 51% (n = 2,400). AID 488924. membrane potential signal change, % at 10 µM;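 active = membrane potential signal moves up or down beyond 5 SD from buffer-only wells, on both duplicate plates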
HEK293 MPD ctr 2-2: second check of TRPC6 modulator effects in parental HEK293 cells | AID 488926 | inhibition, % at 10 µM | shares compounds with TRPC6 inhibitor | actives 14% (n = 2,400) | membrane potential dye fluorescence; after compound, maximal acetylcholine stimulation;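 active = membrane potential signal drops by more than 5 SD from the mean control signal, in both duplicate plates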
TRPC4 ctr mod: mouse TRPC4 off-target activity of TRPC6 modulators; shares compounds with TRPC6 inhibitor; HEK293 TRPC4/mu-opioid, membrane potential fluorescence; percent change from control (negative = decrease, positive = increase), % at 10 µM; actives 69% (n = 2,400);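 active = membrane potential signal moved up or down beyond 5 SD of buffer control wells, in both duplicate plates, actives on both sides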
TRPC4 ctr inh 2: second selectivity test of TRPC6 modulators against mouse TRPC4. AID 488928. shares compounds with TRPC6 inhibitor. inhibition, % at 10 µM. HEK293 TRPC4/mu-opioid, membrane potential dye fluorescence; stimulated with maximal-effect DAMGO. actives 55% (n = 2,400);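 active = drop in membrane potential signal beyond 5 SD of the control wells in both duplicate plates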;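 also: TRPC4 counter screen for TRPC6 hits run under conditions tuned for TRPC6 not TRPC4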
TRPC6 inh conf: mouse TRPC6 inhibitor confirmation; shares compounds with TRPC6 inhibitor; HEK293-TRPC6, membrane potential dye, ACh-evoked depolarization; inhibition, % at 10 µM; actives 43% (n = 3,300);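 active = fluorescence ratio falls more than 5 SD below the full-stimulation control mean, in both duplicate runs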;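 also: integrated fluorescence ratio of peak minus minimum over baseline after agonist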
TRPC6 act conf: confirmation of mouse TRPC6 activators; actives 11% (n = 2,800); activation, % at 10 µM; HEK293-TRPC6 membrane potential dye fluorescence, FDSS; shares compounds with TRPC6 inhibitor;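 active = ratio signal rise beyond 5 SD above unstimulated control wells' mean, seen in both duplicate runs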
Numbers stand for hits. A selection: hits, their analogues and other compounds. The true share with any hit is near 2.3%.

How did C=CCN(c1ccc(C(=O)N(CC)CC)cc1)S(C)(=O)=O do in these assays?
TRPC4 PAM: inactive; TRPC4 agonist: inactive; TRPC6 inhibitor: -5.6; TRPC6 act: inactive; TRPC4 block: inactive; HEK293 MPD ctr-2: inactive; HEK293 MPD ctr 2-2: inactive; TRPC4 ctr mod: inactive; TRPC4 ctr inh 2: inactive; TRPC6 inh conf: inactive; TRPC6 act conf: inactive

How did CCOC(=O)c1c(C)n(Cc2ccc(F)cc2)c2ccc(O)cc12 do in these assays?
TRPC4 PAM: inactive; TRPC4 agonist: inactive; TRPC6 inhibitor: inactive; TRPC6 act: inactive; TRPC4 block: inactive

How did O=C(O)C(O)(c1ccccc1)C1CCCC1 (centres undefined) do in these assays?
TRPC4 PAM: inactive; TRPC4 agonist: inactive; TRPC6 inhibitor: inactive; TRPC6 act: inactive; TRPC4 block: inactive

Results for CCCCn1c(C)c(C(=O)OCC)c2c(CN3CCCC3)c(O)ccc21 ?
TRPC4 PAM: inactive; TRPC4 agonist: inactive; TRPC6 inhibitor: -5.4; TRPC6 act: inactive; TRPC4 block: inactive; HEK293 MPD ctr-2: inactive; HEK293 MPD ctr 2-2: inactive; TRPC4 ctr mod: inactive; TRPC4 ctr inh 2: 58%; TRPC6 inh conf: 48%; TRPC6 act conf: inactive

Results for CCCNC(=O)N1[C@H]2CC[C@@H]1C(C(=O)OC)=C(c1cccc(OC)c1OC)C2 ?
TRPC4 PAM: inactive; TRPC4 agonist: inactive; TRPC6 inhibitor: inactive; TRPC6 act: inactive; TRPC4 block: inactive

How did COc1ccc(C(=O)C2CCCN(Cc3ccc(C)s3)C2)c(OC)c1 (centres undefined) do in these assays?
TRPC4 PAM: inactive; TRPC4 agonist: inactive; TRPC6 inhibitor: inactive; TRPC6 act: inactive; TRPC4 block: inactive

What do the screens show for `c1ccc(CNc2c3c(nc4ccccc24)CCC3)cc1`?
TRPC4 PAM: inactive; TRPC4 agonist: inactive; TRPC6 inhibitor: -5.8; TRPC6 act: inactive; TRPC4 block: inactive; HEK293 MPD ctr-2: inactive; HEK293 MPD ctr 2-2: inactive; TRPC4 ctr mod: inactive; TRPC4 ctr inh 2: 52%; TRPC6 inh conf: inactive; TRPC6 act conf: inactive

Results for O=C(Nc1cccc(C(F)(F)F)c1)OC1CN2CCC1CC2 (centres undefined) ?
TRPC4 PAM: inactive; TRPC4 agonist: inactive; TRPC6 inhibitor: -6.5; TRPC6 act: inactive; TRPC4 block: inactive; HEK293 MPD ctr-2: inactive; HEK293 MPD ctr 2-2: inactive; TRPC4 ctr mod: inactive; TRPC4 ctr inh 2: inactive; TRPC6 inh conf: 54%; TRPC6 act conf: inactive

How did CCN1CCN(c2ncnc3ccc(Br)cc23)CC1 do in these assays?
TRPC4 PAM: inactive; TRPC4 agonist: inactive; TRPC6 inhibitor: -7.6; TRPC6 act: inactive; TRPC4 block: inactive; TRPC4 sel inh 2: inactive; TRPC4 spec: inactive; HEK293 MPD ctr 2-1: inactive; HEK293 MPD ctr-1: -192%; TRPC6 inh conf: inactive; TRPC6 act conf: inactive

What do the screens show for `Cc1ccc(OP(=O)(O)Oc2ccc(C)cc2)cc1`?
TRPC4 PAM: inactive; TRPC4 agonist: inactive; TRPC6 inhibitor: -6.5; TRPC6 act: inactive; TRPC4 block: inactive; HEK293 MPD ctr-2: inactive; HEK293 MPD ctr 2-2: inactive; TRPC4 ctr mod: inactive; TRPC4 ctr inh 2: inactive; TRPC6 inh conf: inactive

Results for OC(c1cccc(Cl)c1)(c1cccc(Cl)c1)C1CN2CCC1CC2 (centres undefined) ?
TRPC4 PAM: inactive; TRPC4 agonist: inactive; TRPC6 inhibitor: -8; TRPC6 act: inactive; TRPC4 block: inactive; HEK293 MPD ctr-2: inactive; HEK293 MPD ctr 2-2: inactive; TRPC4 ctr mod: 10%; TRPC4 ctr inh 2: inactive; TRPC6 inh conf: 70%; TRPC6 act conf: inactive

What do the screens show for `Cc1[nH]n(-c2ccccc2)c(=O)c1C(c1ccc([N+](=O)[O-])cc1)c1c(C)[nH]n(-c2ccccc2)c1=O`?
TRPC4 PAM: inactive; TRPC4 agonist: inactive; TRPC6 inhibitor: -5.9; TRPC6 act: inactive; TRPC4 block: inactive; HEK293 MPD ctr-2: inactive; HEK293 MPD ctr 2-2: inactive; TRPC4 ctr mod: inactive; TRPC4 ctr inh 2: 38%; TRPC6 inh conf: 42%; TRPC6 act conf: inactive

What do the screens show for `Cc1nnc(SCc2nc3ccccc3c(=O)n2-c2ccccc2Cl)n1N`?
TRPC4 PAM: inactive; TRPC4 agonist: inactive; TRPC6 inhibitor: inactive; TRPC6 act: inactive; TRPC4 block: inactive

Results for CCOc1cccc(=NC2CCCCC2)c2c(C)n(C)c(C)c12 ?
TRPC4 PAM: inactive; TRPC4 agonist: inactive; TRPC6 inhibitor: -7.5; TRPC6 act: inactive; TRPC4 block: inactive; TRPC4 sel inh 2: 50%; TRPC4 spec: 6.9%; HEK293 MPD ctr 2-1: -69%; HEK293 MPD ctr-1: inactive; TRPC6 inh conf: inactive; TRPC6 act conf: inactive

What do the screens show for `C[n+]1c(-c2ccccc2)c2cc(N)ccc2c2ccc(N)cc21`?
TRPC4 PAM: inactive; TRPC4 agonist: inactive; TRPC6 inhibitor: -6.7; TRPC6 act: inactive; TRPC4 block: inactive; HEK293 MPD ctr-2: -208%; HEK293 MPD ctr 2-2: 80%; TRPC4 ctr mod: -73%; TRPC4 ctr inh 2: 68%; TRPC6 inh conf: 56%; TRPC6 act conf: inactive

What do the screens show for `CCN1CC2([N+](=O)[O-])CC=C(Cl)C([N+](=O)[O-])(C1)C2` (centres undefined)?
TRPC4 PAM: inactive; TRPC4 agonist: inactive; TRPC6 inhibitor: inactive; TRPC6 act: inactive; TRPC4 block: inactive
